Here are results for seven compounds from ChEMBL document CHEMBL2331415, “Tubulin inhibitors from an endophytic fungus isolated from Cedrus deodara” (2013).

Experiment [1] concerns HL-60. As to the kind of experiment: Induction of apoptosis in human HL60 cells assessed as condensation, smoothening of the cell surface, blebbing of plasma membrane and formation of apoptotic bodies at 50 uM after 30 hrs by scanning electron microscopy. The experiment is classed as functional, cell-based.
Experiment [2] deals with HL-60. As to the kind of experiment: Induction of apoptosis in human HL60 cells assessed as condensation and fragmentation of nuclei at 50 uM after 30 hrs by DAPI staining based inverted fluorescence microscopy. The experiment is classed as functional, cell-based. A digest of the protocol:
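HL-60 seeded at 2 × 10^5 cells/mL in medium with 10% FCS and treated for 30 h at 37 °C, added from DMSO stock; controls got DMSO vehicle only. Air-dried smears fixed in methanol at −20 °C for 20 min, stained with DAPI 1 μg/mL in PBS for 20 min at room temperature in the dark, mounted in glycerol–PBS (1:1) and viewed by inverted fluorescence microscopy (40×).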

A further experiment has as its system SK-HEP1. As to the kind of experiment: Cytotoxicity against human SKHEP1 cells at 50 uM after 48 hrs by sulforhodamine B assay. The experiment is classed as functional. A digest of the protocol:
(§1)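 Cells kept in RPMI-1640 with 10% FCS and 1% penicillin-G at 37 °C under 5% CO2. Seeded at 8000–14 000 cells/100 μL and exposed for 48 h. Fixed with ice-cold TCA for 1 h at 4 °C, then water-washed and stained with 0.4% SRB for 0.5 h at room temperature. Unbound dye removed with 1% acetic acid; bound dye dissolved in 10 mM Tris (pH 10.05) and read at 540 nm.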
For orientation: Sulforhodamine B stains cellular protein and so reports cell mass.

The test system of experiment [3] is PC-3. As to the kind of experiment: Cytotoxicity against human PC3 cells at 50 uM after 48 hrs by sulforhodamine B assay. The experiment is classed as functional. In outline: as §1
For experiment [4], the target named is T1, Tubulin (Homo sapiens) (UniProt P68371+Q9H4B7+P0DPH7+P68366+Q13509+Q71U36+P04350+Q3ZCM7+P07437+P68363+Q9BQE3+Q6PEY2+Q13885+Q9BVA1+Q9BUF5). As to the kind of experiment: Inhibition of tubulin in human THP1 cells assessed as disruption and loss of microtubule organization at 50 uM after 48 hrs by immunofluorescence microscopic analysis. The class given is cell-based. To be noted: THP-1. A digest of the protocol:
(§2)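 THP-1 seeded at 1 × 10^5 cells/well on coverslips and allowed to adhere for 24 h before treatment. Fixed in 4% paraformaldehyde for 10 min, permeabilized with 0.5% Triton-X for 5 min and blocked with 10% goat serum. Probed with anti-α-tubulin (1:100, 1 h) then Alexa Fluor 488 secondary (1:500, 1 h), counterstained with DAPI 1 μg/mL and imaged by confocal microscopy. Three separate experiments.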

Experiment [5] has as its system HL-60. As to the kind of experiment: Induction of apoptosis in human HL60 cells assessed as condensation, smoothening of the cell surface, blebbing of plasma membrane at 30 uM after 30 hrs by scanning electron microscopy. The experiment is classed as functional, cell-based.
For experiment [6], the system named is A549. As to the kind of experiment: Cytotoxicity against human A549 cells at 50 uM after 48 hrs by sulforhodamine B assay. The experiment is classed as functional. In outline:
as §1

For experiment [7], the system named is THP-1. As to the kind of experiment: Cytotoxicity against human THP1 cells at 50 uM after 48 hrs by sulforhodamine B assay. The experiment is classed as functional. In outline: as §1
Experiment [8] deals with HCT-116. As to the kind of experiment: Cytotoxicity against human HCT116 cells at 50 uM after 48 hrs by sulforhodamine B assay. The experiment is classed as functional. A digest of the protocol: as §1
The subject of experiment [9] is HCT-116. As to the kind of experiment: Cytotoxicity against human HCT116 cells at 1 uM after 48 hrs by sulforhodamine B assay. The experiment is classed as functional. In outline: as §1
In experiment [10] the target is T1, Tubulin (Homo sapiens). As to the kind of experiment: Stabilization of tubulin polymerization in human THP1 cells at 1 uM after 24 hrs by immunofluorescence microscopic analysis. The class given is cell-based. To be noted: THP-1. A digest of the protocol: as §2
Experiment [11] relates to THP-1. As to the kind of experiment: Cytotoxicity against human THP1 cells at 1 uM after 48 hrs by sulforhodamine B assay. The class given is functional. In outline: as §1
Experiment [12] relates to A549. As to the kind of experiment: Cytotoxicity against human A549 cells at 1 uM after 48 hrs by sulforhodamine B assay. The experiment is classed as functional. In outline:
as §1

The test system of experiment [13] is PC-3. As to the kind of experiment: Cytotoxicity against human PC3 cells at 1 uM after 48 hrs by sulforhodamine B assay. The class given is functional. A digest of the protocol: as §1
Experiment [14] deals with THP-1. As to the kind of experiment: Cytotoxicity against human THP1 cells at 20 uM after 48 hrs by sulforhodamine B assay. The experiment is classed as functional. In outline: (§3)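 Cells grown in RPMI-1640 with 10% FCS and 1% penicillin-G at 37 °C, 5% CO2. Seeded at 8000–14 000 cells/100 μL and exposed for 48 h. Fixed with ice-cold TCA for 1 h at 4 °C, stained with 0.4% SRB for 0.5 h at room temperature, washed with 1% acetic acid, bound dye solubilised in 10 mM Tris pH 10.05, read at 540 nm.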

The test system of experiment [15] is A549. As to the kind of experiment: Cytotoxicity against human A549 cells at 20 uM after 48 hrs by sulforhodamine B assay. The experiment is classed as functional. A digest of the protocol: as §3
The test system of experiment [16] is HCT-116. As to the kind of experiment: Cytotoxicity against human HCT116 cells at 20 uM after 48 hrs by sulforhodamine B assay. The class given is functional. A digest of the protocol: as §3

Calls of active or inactive are those of the source. The calls are words filed in the database; no cut-off is given here.

For `C[C@H]1C[C@H]2CCCC(O)=C2C(=O)O1`, the outcome with HL-60 [1], in the experiment with HL-60 [2] and with HL-60 [5] was Active. The Activity in the experiment with SK-HEP1 was determined as 23%; in the experiment with PC-3 [3], 23%; in the experiment on A549 [6], 15%; with THP-1 [7] it was 54%; in the experiment with HCT-116 [8], 44%. Moreover, the microtubule disruption entry at Tubulin (Homo sapiens) [4] is “Active”.
For `CC(=O)O[C@H]1C(=O)[C@@]2(C)[C@H]([C@H](OC(=O)c3ccccc3)[C@]3(O)C[C@H](OC(=O)[C@H](O)[C@@H](NC(=O)c4ccccc4)c4ccccc4)C(C)=C1C3(C)C)[C@]1(OC(C)=O)CO[C@@H]1C[C@@H]2O` [PACLITAXEL], the results for the Activity with HCT-116 [9], in the experiment with THP-1 [11] and in the experiment with A549 [12] were 72%, 71% and 82%, respectively. The outcome on Tubulin (Homo sapiens) [10] was Active.
For `C[C@@H]1C[C@H]2CC(=O)C[C@H](C2)O1`, the outcome in the experiment on HL-60 [1], in the experiment with HL-60 [2] and with HL-60 [5] was Active. Besides, the Activity in the experiment with SK-HEP1 was found to be 26%; in the experiment with PC-3 [3] it was 23%; in the experiment on A549 [6], 71%; in the experiment on THP-1 [7], 0%; with HCT-116 [8] it was 59%. The microtubule disruption result at Tubulin (Homo sapiens) [4] is “Active”.
`CO[C@@]12[C@H](COC(N)=O)C3=C(C(=O)C(C)=C(N)C3=O)N1C[C@@H]1N[C@@H]12` [MITOMYCIN] had an Activity with PC-3 [13] of 59%.
Take `CC1=C[C@H](O)[C@@H]2O[C@@H]2C1=O`: the result in the experiment on HL-60 [1], in the experiment with HL-60 [2] and in the experiment with HL-60 [5] was Active. Further, the Activity is recorded as 100% in the experiment with SK-HEP1; 22% in the experiment on PC-3 [3]; 98% with A549 [6]; 50% with THP-1 [7]; 56% with HCT-116 [8]. Besides, the microtubule disruption result at Tubulin (Homo sapiens) [4] is “Active”.
In the case of `C[C@H]1C[C@H]2CC[C@H](O)C(O)=C2C(=O)O1`, the outcome in the experiment with HL-60 [1], in the experiment on HL-60 [2] and in the experiment with HL-60 [5] was Active. The Activity came out at 3% in the experiment with SK-HEP1; 34% in the experiment on PC-3 [3]; 35% in the experiment with A549 [6]; 40% in the experiment with THP-1 [7]; 35% with HCT-116 [8]. Further, at Tubulin (Homo sapiens) [4], the microtubule disruption entry is “Active”.
Regarding `O=c1[nH]cc(F)c(=O)[nH]1` [FLUOROURACIL], the Activity stood at 84% with THP-1 [14], 22% in the experiment with A549 [15] and 55% in the experiment on HCT-116 [16].
